Assay results published in ChEMBL document CHEMBL4765233, “From Lead to Drug Candidate: Optimization of 3-(Phenylethynyl)-1H-pyrazolo[3,4-d]pyrimidin-4-amine Derivatives as Agents for the Treatment of Triple Negative Breast Cancer” (J Med Chem, 2016).

What was measured:
MDA-MB-231 [1] = experiment: Antiproliferative activity against human MDA-MB-231 cells assessed as reduction in cell viability incubated for 72 hrs by MTT assay; format: functional, cell-based; details: MDA-MB-231, 72 h
How it was run: (§1)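 MTT viability assay. ATCC cell lines were grown in designated medium with 10% FBS at 37 °C, 5% CO2. Cells seeded at 1500−30000 per well and incubated 24 h, then exposed to compound (0−10 μg/mL) for 72 h. MTT added for 2−4 h. Formazan dissolved in DMSO (adherent) or acidified SDS overnight (suspension), absorbance read at 570 nm. Triplicates; IC50 calculated.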

HepG2 = experiment: Antiproliferative activity against human HepG2 cells assessed as reduction in cell viability incubated for 72 hrs by MTT assay; format: ADME, cell-based; details: HepG2, 72 h
MDA-MB-435 = experiment: Antiproliferative activity against human MDA-MB-435 cells assessed as reduction in cell viability incubated for 72 hrs by MTT assay; format: functional, cell-based; details: MDA-MB-435, 72 h; how it was run: as §1
[2] = Toxicity in SCID mouse xenografted with MDA-MB-231 cells assessed as animal death at 40 mg/kg, po qd for 21 days; format: organism-based; details: in vivo, dose 40 mg/kg/day, time 21 day, read-out: Activity
How it was run: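 SCID mice aged 5–6 weeks were injected subcutaneously with 100 μL of MDA-MB-231 cells resuspended at 5 × 10^7 per mL. When tumours reached 150–200 mm3, mice were randomised into groups of 3 or 6. Dosing was oral and daily, in sterile water with 25% PEG400 plus 5% DMSO. Side effects were checked daily and body weight every 3 days.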

[3] = Toxicity in SCID mouse xenografted with MDA-MB-231 cells assessed as change in body weight at 40 mg/kg, po qd for 15 days and measured every 3 days; format: organism-based; details: in vivo, 360 h, dose 40 mg/kg/day, time 15 day
MDA-MB-231 [4] = experiment: Antitumor activity against human MDA-MB-231 cells xenografted in SCID mouse assessed as tumor growth inhibition at 40 mg/kg, po qd for 15 days and measured every 3 days; format: functional; details: MDA-MB-231, po, 360 h, time 15 day
How it was run: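 SCID mice (5−6 weeks) injected subcutaneously with 100 μL of cells at 5 × 10^7/mL. At 150−200 mm3 mice randomized, 6 per group. Oral compounds given in water with 25% PEG400 plus 5% DMSO; paclitaxel given 10 mg/kg/week iv. Tumor volume a×b²/2 and body weight measured every 3 days. Inhibition rate (c−d)/c×100% against vehicle control.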

[5] = Toxicity in SCID mouse xenografted with MDA-MB-231 cells assessed as animal death at 40 mg/kg, po qd for 15 days; format: organism-based; details: in vivo, dose 40 mg/kg/day, time 15 day, read-out: Activity

SMILES | IC50 (MDA-MB-231 [1]) | IC50 (HepG2) | IC50 (MDA-MB-435) | mortality at 504 h [2] | Activity [3] | inhibition in vivo at 40 mg/kg/day (MDA-MB-231 [4]) | mortality at 360 h [5]
Cc1ccc(NC(=O)c2cccc(OC(F)(F)F)c2)cc1C#Cc1nn(C2CCN(C)CC2)c2ncnc(N)c12 | 0.075 µM | > 10 µM | 0.093 µM | – | – | – | –
CN1CCC(n2nc(C#Cc3cccc(C(=O)Nc4cccc(C(F)(F)F)c4)c3)c3c(N)ncnc32)CC1 | 1.69 µM | > 10 µM | 0.343 µM | – | – | – | –
Cc1ccc(NC(=O)c2cc(F)cc(C(F)(F)F)c2)cc1C#Cc1nn(C2CCN(C)CC2)c2ncnc(N)c12 | 0.671 µM | > 10 µM | 1.43 µM | – | – | – | –
Cc1ccc(NC(=O)c2cc(C(F)(F)F)cc(C(F)(F)F)c2)cc1C#Cc1nn(C2CCN(C)CC2)c2ncnc(N)c12 | 0.051 µM | 7.1 µM | 0.094 µM | – | – | – | –
Cc1ccc(NC(=O)c2cccc(C(F)(F)F)c2)cc1C#Cc1nn(CC2CCN(C)C2)c2ncnc(N)c12 (stereo not drawn) | – | 4.7 µM | – | – | – | – | –
COc1cccc(C(=O)Nc2ccc(C)c(C#Cc3nn(C4CCN(C)CC4)c4ncnc(N)c34)c2)c1 | 0.101 µM | > 10 µM | 0.285 µM | – | – | – | –
Cc1ccc(C(=O)Nc2cccc(C(F)(F)F)c2)cc1C#Cc1nn([C@@H]2CCN(C)C2)c2ncnc(N)c12 | 0.013 µM | 4.6 µM | 0.044 µM | – | – | – | –
Cc1ccc(NC(=O)c2ccc(C)c(C(F)(F)F)c2)cc1C#Cc1nn(C[C@@H](C)CO)c2ncnc(N)c12 | 0.048 µM | 8.3 µM | 0.123 µM | – | – | – | –
Cc1ccc(NC(=O)c2cccc(C(C)(C)C)c2)cc1C#Cc1nn([C@H]2CC[C@H](O)CC2)c2ncnc(N)c12 | 0.03 µM | 4.4 µM | 0.012 µM | – | – | – | –
Cc1ccc(NC(=O)c2ccc(F)c(C(F)(F)F)c2)cc1C#Cc1nn(C2CCN(C)CC2)c2ncnc(N)c12 | 0.523 µM | > 10 µM | 0.621 µM | – | – | – | –
Cc1ccc(NC(=O)c2cccc(Cl)c2)cc1C#Cc1nn(C2CCN(C)CC2)c2ncnc(N)c12 | 0.06 µM | 9.2 µM | 0.733 µM | – | – | – | –
Cc1ccc(NC(=O)c2cc(C(F)(F)F)ccc2F)cc1C#Cc1nn(C2CCN(C)CC2)c2ncnc(N)c12 | 0.201 µM | 2.7 µM | 0.117 µM | – | – | – | –
Cc1ccc(NC(=O)c2cccc(C(C)(C)C)c2)cc1C#Cc1nn(C2CCN(C)CC2)c2ncnc(N)c12 | 0.059 µM | > 10 µM | 0.02 µM | – | – | – | –
CN1CCC(n2nc(C#Cc3cc(NC(=O)c4cccc(C(F)(F)F)c4)ccc3Cl)c3c(N)ncnc32)CC1 | 0.947 µM | > 10 µM | 0.195 µM | – | – | – | –
CN1CCC(n2nc(C#Cc3cc(NC(=O)Nc4cccc(C(F)(F)F)c4)ccc3Cl)c3c(N)ncnc32)CC1 | 0.947 µM | > 10 µM | 0.334 µM | – | – | – | –
Cc1ccc(NC(=O)Nc2cccc(C(F)(F)F)c2)cc1C#Cc1nn(C2CCN(C)CC2)c2ncnc(N)c12 | 0.515 µM | > 10 µM | 0.09 µM | – | – | – | –
Cc1ccc(NC(=O)c2ccc(Cl)c(C(F)(F)F)c2)cc1C#Cc1nn(C[C@@H](C)CO)c2ncnc(N)c12 | 0.023 µM | > 10 µM | 0.319 µM | – | – | – | –
COc1ccc(C(=O)Nc2ccc(C)c(C#Cc3nn(C4CCN(C)CC4)c4ncnc(N)c34)c2)cc1 | 1.36 µM | > 10 µM | 8.9 µM | – | – | – | –
Cc1ccc(NC(=O)c2ccc(C(F)(F)F)cc2)cc1C#Cc1nn(C2CCN(C)CC2)c2ncnc(N)c12 | 0.854 µM | > 10 µM | 5.13 µM | – | – | – | –
Cc1ccc(NC(=O)c2cc(C(C)(C)C)on2)cc1C#Cc1nn(C2CCN(C)CC2)c2ncnc(N)c12 | 0.188 µM | > 10 µM | 0.082 µM | – | – | – | –

SMILES | IC50 (MDA-MB-231 [1]) | IC50 (HepG2) | IC50 (MDA-MB-435) | mortality at 504 h [2] | Activity [3] | inhibition in vivo at 40 mg/kg/day (MDA-MB-231 [4]) | mortality at 360 h [5]
Cc1ccc(C(=O)Nc2cccc(C(F)(F)F)c2)cc1C#Cc1nn(CC2CCN(C)CC2)c2ncnc(N)c12 | 0.07 µM | 3.1 µM | 0.055 µM | – | – | – | –
Cc1ccc(NC(=O)c2cccc(C(F)(F)F)c2F)cc1C#Cc1nn(C2CCN(C)CC2)c2ncnc(N)c12 | 0.296 µM | > 10 µM | 0.273 µM | – | – | – | –
CN1CCC(n2nc(C#Cc3cccc(NC(=O)c4cccc(C(F)(F)F)c4)c3)c3c(N)ncnc32)CC1 | 0.597 µM | 6 µM | 0.14 µM | – | – | – | –
Cc1ccc(NC(=O)c2cccc(F)c2)cc1C#Cc1nn(C2CCN(C)CC2)c2ncnc(N)c12 | 0.812 µM | > 10 µM | 2.07 µM | – | – | – | –
Cc1ccc(C(=O)Nc2cccc(C(F)(F)F)c2)cc1C#Cc1nn(CC2CCN(C)C2)c2ncnc(N)c12 (stereo not drawn) | 0.041 µM | 3.5 µM | 0.115 µM | – | – | – | –
COc1ccc(C(=O)Nc2ccc(C)c(C#Cc3nn(C4CCN(C)CC4)c4ncnc(N)c34)c2)cc1C(F)(F)F | 0.024 µM | 2.2 µM | 0.832 µM | 0% | – | – | –
Cc1ccc(NC(=O)c2cccc(C(F)(F)F)n2)cc1C#Cc1nn(C2CCN(C)CC2)c2ncnc(N)c12 | 0.509 µM | > 10 µM | 2.47 µM | – | – | – | –
CCn1nc(C#Cc2cc(C(=O)Nc3cccc(C(F)(F)F)c3)ccc2C)c2c(N)ncnc21 | 0.36 µM | > 10 µM | 0.238 µM | – | – | – | –
Cc1ccc(NC(=O)c2cccc(C(F)(F)F)c2)cc1C#Cc1nn(CC2CCN(C)CC2)c2ncnc(N)c12 | – | 3.2 µM | – | – | – | – | –
Cc1ccc(NC(=O)c2ccnc(C(F)(F)F)c2)cc1C#Cc1nn(C2CCN(C)CC2)c2ncnc(N)c12 | 0.284 µM | > 10 µM | 0.183 µM | – | – | – | –
Cc1cccc(C(=O)Nc2ccc(C)c(C#Cc3nn(C4CCN(C)CC4)c4ncnc(N)c34)c2)c1 | 0.133 µM | > 10 µM | 0.422 µM | – | – | – | –
Cc1ccc(C(=O)Nc2cccc(C(F)(F)F)c2)cc1C#Cc1nn(C2CCN(C)CC2)c2ncnc(N)c12 | 0.009 µM | 7.7 µM | 0.17 µM | – | -13.2% | 91.2% | 0%
Cc1ccc(NC(=O)c2cc(Cl)cc(C(F)(F)F)c2)cc1C#Cc1nn(C2CCN(C)CC2)c2ncnc(N)c12 | 0.085 µM | 2.6 µM | 0.063 µM | – | – | – | –
Cc1ccc(NC(=O)c2cnc(C(C)(C)C)s2)cc1C#Cc1nn(C[C@@H](C)CO)c2ncnc(N)c12 | 0.034 µM | > 10 µM | 0.073 µM | – | – | – | –
Cc1ccc(NC(=O)c2cncc(C(F)(F)F)c2)cc1C#Cc1nn(C2CCN(C)CC2)c2ncnc(N)c12 | 0.167 µM | > 10 µM | 0.065 µM | – | – | – | –
Cc1ccc(NC(=O)c2cc(C(C)(C)C)nn2C)cc1C#Cc1nn(C2CCN(C)CC2)c2ncnc(N)c12 | 0.324 µM | > 10 µM | 0.08 µM | – | – | – | –
Cc1ccc(NC(=O)c2cccc(C(F)(F)F)c2)cc1C#Cc1nn([C@@H]2CCN(C)C2)c2ncnc(N)c12 | – | 6.6 µM | – | – | – | – | –
CN1CCC(n2nc(C#Cc3cccc(NC(=O)Nc4cccc(C(F)(F)F)c4)c3)c3c(N)ncnc32)CC1 | 1.35 µM | 6.2 µM | 0.557 µM | – | – | – | –
CN1CCC(n2nc(C#Cc3cc(C(=O)Nc4cccc(C(F)(F)F)c4)ccc3Cl)c3c(N)ncnc32)CC1 | 0.749 µM | > 10 µM | 0.135 µM | – | – | – | –
Cc1ccc(NC(=O)c2cc(C(F)(F)F)cc(Cl)c2F)cc1C#Cc1nn(C2CCN(C)CC2)c2ncnc(N)c12 | 1.88 µM | > 10 µM | 3.38 µM | – | – | – | –
